Key:
Spodoptera littoralis [1] = test: Insecticidal activity against Spodoptera littoralis larvae assessed as survival rat after 5 days; type: functional
Outline: (§1)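 Larvae kept 5 days in a moist chamber at 29 °C in darkness, then survival and larval weight compared with a carrier-only control group. Run in triplicate; LC50 (survival) and EC50 (growth) from dose-response curves by probit-log analysis.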

Spodoptera littoralis [2] = test: Insecticidal activity against Spodoptera littoralis larvae assessed as growth inhibition after 5 days; type: functional, organism-based; outline: as §1
Lymantria dispar = test: Insecticidal activity against Lymantria dispar larvae assessed as mean weight of surviving larvae after 8 days; type: functional, organism-based
Outline: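 Freshly hatched larvae (n = 10) from a laboratory colony reared on wheat germ-casein diet, fed diet spiked with 1 μg – 100 μg/g fresh wt of compound. Kept 8 days in a moist chamber at 26 °C in darkness. Mean weight of surviving larvae compared with controls. Commercial azadirachtin (>96%) as positive control. Three replicates; LC50/EC50 from dose-response curves by probit-log analysis.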

SMILES | LC50 (Spodoptera littoralis [1]) | EC50 (Spodoptera littoralis [2]) | EC50 (Lymantria dispar)
COC(=O)[C@H]1[C@@H](OC(C)=O)[C@@]2(O)c3c(cc4c(c3OC)OCO4)O[C@@]2(c2ccc(OC)cc2)[C@@H]1c1ccccc1 | 12.2 µg/g | 1.2 µg/g | 
COc1ccc(C2C(=O)Oc3cc4c(c(OC)c32)OCO4)cc1 (stereo unspecified) [AGLALACTONE] | >100 µg/g | > 100 µg/g | 
C/C=C(\C)C(=O)O[C@H]1C[C@@H](OC(C)=O)[C@@]2(C(=O)OC)CO[C@H]3[C@@H](O)[C@@](C)([C@]45O[C@@]4(C)[C@@H]4C[C@H]5O[C@@H]5OC=C[C@@]54O)[C@H]4[C@]1(CO[C@]4(O)C(=O)OC)[C@@H]32 [AZADIRACHTIN A] | 6.1 µg/g | 0.11 µg/g | 0.6 µg/g
CC(=O)N(CCCCNC(=O)/C=C/c1ccccc1)C(=O)CCc1ccccc1 [EDULIMIDE] | >250 µg/g | > 250 µg/g | 
COc1cc(C[C@H]2CO[C@H](c3ccc(O)c(OC)c3)[C@H]2COC(C)=O)ccc1O [LARICIRESINOL ACETATE] | >250 µg/g | > 250 µg/g | 
COC(=O)[C@H]1[C@@H](O)[C@@]2(O)c3c(cc4c(c3OC)OCO4)O[C@@]2(c2ccc(OC)cc2)[C@@H]1c1ccccc1 [PANNELLIN] | 2.1 µg/g | 0.24 µg/g | 1.4 µg/g
CC(C)(O)C(=O)NC1CCCN1C(=O)/C=C/c1ccccc1 (stereo unspecified) [PIRIFERINOL] | >250 µg/g | > 250 µg/g | 

Reference: ChEMBL document CHEMBL1151321, “Bisamides, lignans, triterpenes, and insecticidal Cyclopenta[b]benzofurans from Aglaia species” (J Nat Prod, 1998)
